ChEMBL document CHEMBL4270564, “Synergistic inhibition of the Hedgehog pathway by newly designed Smo and Gli antagonists bearing the isoflavone scaffold” (Eur J Med Chem, 2018)
Active and inactive are the calls of the source. No cut-off for these calls is given here.

What was measured:
Protein smoothened = Protein smoothened (Mus musculus, UniProt P56726); experiment: Antagonist activity at smo in SAG-treated mouse Light2 cells after 48 hrs by renilla luciferase reporter gene assay; assay type: functional
Outline: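 NIH3T3 Shh-Light II cells carry a stable Gli-responsive firefly luciferase reporter plus pRL-TK Renilla. They were stimulated with SAG 200 nM and treated with compound for 48 h. Read-out was dual-luciferase, as the Luciferase/Renilla ratio. Mean ± SD of three independent experiments, each in triplicate.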

Zinc finger protein GLI1 = molecular target: T1, Zinc finger protein GLI1 (Mus musculus, UniProt P47806); experiment: Inhibition of Gli1 transcriptional activity in mouse embroyonic fibroblasts after 24 hrs by renilla luciferase reporter gene assay
T1 sequence (P47806 whole entry): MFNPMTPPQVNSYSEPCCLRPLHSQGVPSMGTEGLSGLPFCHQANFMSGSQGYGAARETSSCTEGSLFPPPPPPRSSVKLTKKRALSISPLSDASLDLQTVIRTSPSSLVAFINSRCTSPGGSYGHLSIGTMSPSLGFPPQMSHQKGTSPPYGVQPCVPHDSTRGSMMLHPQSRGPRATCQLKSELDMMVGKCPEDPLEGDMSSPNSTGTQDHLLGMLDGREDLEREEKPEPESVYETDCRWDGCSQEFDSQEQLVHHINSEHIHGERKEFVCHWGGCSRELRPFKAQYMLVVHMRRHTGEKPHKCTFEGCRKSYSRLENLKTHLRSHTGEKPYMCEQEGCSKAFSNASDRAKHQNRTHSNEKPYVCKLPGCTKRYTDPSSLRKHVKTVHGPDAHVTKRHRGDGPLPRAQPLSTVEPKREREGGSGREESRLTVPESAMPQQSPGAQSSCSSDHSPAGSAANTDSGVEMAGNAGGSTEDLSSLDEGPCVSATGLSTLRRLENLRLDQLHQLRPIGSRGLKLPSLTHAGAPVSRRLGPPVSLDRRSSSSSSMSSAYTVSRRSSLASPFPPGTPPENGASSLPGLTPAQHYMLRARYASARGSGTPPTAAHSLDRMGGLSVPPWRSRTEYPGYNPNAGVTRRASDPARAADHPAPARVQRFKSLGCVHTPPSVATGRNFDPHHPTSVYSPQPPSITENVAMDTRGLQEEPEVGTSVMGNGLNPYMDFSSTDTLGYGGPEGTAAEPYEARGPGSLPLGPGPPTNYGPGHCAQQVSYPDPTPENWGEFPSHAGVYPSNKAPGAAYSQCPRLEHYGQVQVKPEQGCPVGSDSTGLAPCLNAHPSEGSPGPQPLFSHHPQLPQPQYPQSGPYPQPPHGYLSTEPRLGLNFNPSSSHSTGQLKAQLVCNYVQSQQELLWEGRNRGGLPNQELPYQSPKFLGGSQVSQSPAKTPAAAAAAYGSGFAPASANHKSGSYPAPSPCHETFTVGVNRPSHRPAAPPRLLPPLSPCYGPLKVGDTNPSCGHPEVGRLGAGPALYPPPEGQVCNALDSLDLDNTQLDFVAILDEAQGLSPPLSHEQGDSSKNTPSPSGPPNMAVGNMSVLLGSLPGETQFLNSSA
Outline: (§1)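 Wild-type MEFs expressing ectopic Gli1 were transfected with 12XGliBS-Luc, pRL-TK Renilla and empty or Gli1 vector. They were exposed to rising compound concentrations for 24 h; DMSO-only controls. Luciferase/Renilla ratio; mean ± SD of three independent experiments.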

Medulloblastoma cell [1] = experiment: Growth inhibition of mouse Ptch+/- medulloblastoma cells at 0.25 uM after 72 hrs relative to control; assay type: functional; conditions: read-out: GI
Outline: (§2)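 Primary medulloblastoma cells were freshly isolated from Ptch+/- mouse tumors. They were kept in short-term culture in Neurobasal Media-A with B27 minus vitamin A to retain Hh sensitivity. Cells were exposed to single compounds for 72 h, and percent growth inhibition was reported as mean ± SD.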

Medulloblastoma cell [2] = experiment: Growth inhibition of mouse Ptch+/- medulloblastoma cells at 2 uM after 72 hrs relative to control; assay type: functional; conditions: read-out: GI
Medulloblastoma cell [3] = experiment: Growth inhibition of mouse Ptch+/- medulloblastoma cells at 1 uM after 72 hrs relative to control; assay type: functional; conditions: read-out: GI; outline: as §2
Medulloblastoma cell [4] = experiment: Growth inhibition of mouse Ptch+/- medulloblastoma cells at 0.125 uM after 72 hrs relative to control; assay type: functional; conditions: read-out: GI; outline: as §2
Medulloblastoma cell [5] = experiment: Growth inhibition of mouse Ptch+/- medulloblastoma cells at 0.5 uM after 72 hrs relative to control; assay type: functional; conditions: read-out: GI; outline: as §2
Medulloblastoma cell [6] = experiment: Synergistic growth inhibition of mouse Ptch+/- medulloblastoma cells at 0.5 uM after 72 hrs in presence of Gli inhibitor GlaB; assay type: functional; conditions: read-out: GI
Outline: (§3)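 Freshly isolated Ptch+/- mouse medulloblastoma primary cells were held in short-term Neurobasal-A/B27 (minus vitamin A) culture. They were treated for 72 h with a binary combination of a Gli1 antagonist and a Smo antagonist, each at the stated concentration. Percent growth inhibition was reported.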

Medulloblastoma cell [7] = experiment: Synergistic growth inhibition of mouse Ptch+/- medulloblastoma cells at 0.25 uM after 72 hrs in presence of Gli inhibitor GlaB; assay type: functional; conditions: read-out: GI; outline: as §3
[8] = molecular target: Protein smoothened (Mus musculus) (UniProt P56726); experiment: Antagonist activity at smo in SuFu-/- mouse embroyonic fibroblasts assessed as downregulation of Gli1 mRNA levels after 48 hrs by qRT-PCR method; assay type: functional
Outline: (§4)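 SuFu-/- MEFs were grown in DMEM with 10% FBS, antibiotics and L-glutamine, then treated with compound for 48 h; DMSO-only controls. Gli1 and Gli2 mRNA were measured by qRT-PCR and normalized to HPRT. Mean ± SD of three independent experiments; Student's t-test versus DMSO.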

Medulloblastoma cell [9] = experiment: Synergistic growth inhibition of mouse Ptch+/- medulloblastoma cells at 0.125 uM after 72 hrs in presence of Gli inhibitor GlaB; assay type: functional; conditions: read-out: GI; outline: as §3
[10] = molecular target: Protein smoothened (Mus musculus) (UniProt P56726); experiment: Antagonist activity at smo in SuFu-/- mouse embroyonic fibroblasts assessed as downregulation of Gli2 mRNA levels after 48 hrs by qRT-PCR method; assay type: functional; outline: as §4
[11] = molecular target: T2, Zinc finger protein GLI1 (Mus musculus) (UniProt P47806); experiment: Inhibition of Gli1 transcriptional activity in Smo-/- mouse embroyonic fibroblasts up to 20 uM after 24 hrs by renilla luciferase reporter gene assay
T2 sequence (whole entry): T1 sequence (P47806 whole entry)
Outline: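 Smo-/- MEFs were transfected with 12xGliBS-Luc and pRL-TK Renilla plus empty or Gli1 vector. They were treated with increasing concentrations of compound for 24 h; DMSO-only controls. Read-out was luciferase normalized to Renilla. Mean ± SD of three independent experiments; t-test versus DMSO.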

MEF [12] = experiment: Downregulation of Gli1 levels in SuFu-/- mouse embroyonic fibroblasts up to 20 uM after 48 hrs by qRT-PCR
MEF [13] = experiment: Downregulation of Gli2 levels in SuFu-/- mouse embroyonic fibroblasts up to 20 uM after 48 hrs by qRT-PCR
[14] = molecular target: T2, Zinc finger protein GLI1 (Mus musculus); experiment: Inhibition of Gli1 transcriptional activity in mouse embroyonic fibroblasts up to 30 uM after 24 hrs by renilla luciferase reporter gene assay; outline: as §1

Chain of Protein smoothened (Mus musculus) (P56726 whole entry): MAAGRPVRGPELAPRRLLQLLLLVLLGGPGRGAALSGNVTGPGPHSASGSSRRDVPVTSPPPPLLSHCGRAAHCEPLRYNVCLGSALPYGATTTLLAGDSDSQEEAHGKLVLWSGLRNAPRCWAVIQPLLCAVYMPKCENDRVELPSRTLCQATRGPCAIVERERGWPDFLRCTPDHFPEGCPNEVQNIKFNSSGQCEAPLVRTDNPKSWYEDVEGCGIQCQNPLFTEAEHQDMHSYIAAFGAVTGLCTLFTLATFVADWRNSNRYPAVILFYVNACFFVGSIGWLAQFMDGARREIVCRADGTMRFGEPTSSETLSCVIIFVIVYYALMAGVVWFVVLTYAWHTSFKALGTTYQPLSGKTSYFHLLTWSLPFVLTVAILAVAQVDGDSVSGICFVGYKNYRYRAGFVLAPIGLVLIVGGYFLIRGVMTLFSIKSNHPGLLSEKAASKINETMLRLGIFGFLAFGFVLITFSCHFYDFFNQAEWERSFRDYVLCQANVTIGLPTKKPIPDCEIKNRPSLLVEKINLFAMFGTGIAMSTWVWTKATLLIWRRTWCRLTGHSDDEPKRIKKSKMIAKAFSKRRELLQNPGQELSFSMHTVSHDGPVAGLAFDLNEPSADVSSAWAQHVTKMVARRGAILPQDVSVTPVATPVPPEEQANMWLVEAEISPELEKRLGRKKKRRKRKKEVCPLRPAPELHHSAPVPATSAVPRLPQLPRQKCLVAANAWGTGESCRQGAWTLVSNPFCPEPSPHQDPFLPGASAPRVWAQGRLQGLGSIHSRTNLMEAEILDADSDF
Chain of Protein smoothened (P56726 whole entry): as above

COc1cc(OC)c2c(=O)c(-c3ccc(OC/C=C(\C)CCC=C(C)C)c(OC)c3)coc2c1
IC50 (Protein smoothened): Nd(Toxic)
IC50 (Zinc finger protein GLI1): Nd(Toxic)

COc1cc(OC)c2c(=O)c(-c3cccc(OCc4ccc(C(F)(F)F)cc4)c3)coc2c1
IC50 (Protein smoothened; read-out: IC50): 10.5 µM
IC50 (Zinc finger protein GLI1; read-out: IC50): 26.7 µM

COc1cc(OC)c2c(=O)c(-c3ccc(OC)c(OCc4ccccc4)c3)coc2c1
IC50 (Protein smoothened; read-out: IC50): 3.72 µM
IC50 (Zinc finger protein GLI1; read-out: IC50): 17.1 µM

COc1cc(OC)c2c(=O)c(-c3ccc(OCC=C(C)C)c(OC)c3)coc2c1
IC50 (Protein smoothened; read-out: IC50): 6.97 µM
IC50 (Zinc finger protein GLI1; read-out: IC50): 10.7 µM

COc1cc(OC)c2c(=O)c(-c3ccc(OC)c(OCc4ccc(C#N)cc4)c3)coc2c1
IC50 (Protein smoothened; read-out: IC50): 16 µM
IC50 (Zinc finger protein GLI1): Nd(Toxic)

COc1cc(OC)c2c(=O)c(-c3ccc(OC)c(OC/C=C(\C)CCC=C(C)C)c3)coc2c1
IC50 (Protein smoothened; read-out: IC50): 3.61 µM
IC50 (Zinc finger protein GLI1; read-out: IC50): 21.2 µM

COc1cc(OC)c2c(=O)c(-c3ccc(OCC=C(C)C)c(OCC=C(C)C)c3)coc2c1
inhibition of growth at 0.25 µM (Medulloblastoma cell [1]): 42.4%
inhibition of growth at 2 µM (Medulloblastoma cell [2]): 65.1%
inhibition of growth at 1 µM (Medulloblastoma cell [3]): 55.9%
inhibition of growth at 0.125 µM (Medulloblastoma cell [4]): 28.6%
inhibition of growth at 0.5 µM (Medulloblastoma cell [5]): 46.6%

COc1cc(OC)c2c(=O)c(-c3cccc(O)c3)coc2c1
IC50 (Protein smoothened; read-out: IC50): > 30 µM
IC50 (Zinc finger protein GLI1): Nd(Toxic)

COc1cc(OC)c2c(=O)c(-c3ccc(OCc4ccccc4)c(OCc4ccccc4)c3)coc2c1
inhibition of growth at 0.5 µM (Medulloblastoma cell [6]): 70%
inhibition of growth at 0.25 µM (Medulloblastoma cell [7]): 63.4%
IC50 (Protein smoothened; read-out: IC50): 0.29 µM
inhibition of growth at 0.25 µM (Medulloblastoma cell [1]): 44.2%
IC50 (Zinc finger protein GLI1; read-out: IC50): 57.7 µM
inhibition of growth at 2 µM (Medulloblastoma cell [2]): 66.6%
inhibition [8]: inactive
inhibition of growth at 1 µM (Medulloblastoma cell [3]): 61.2%
inhibition of growth at 0.125 µM (Medulloblastoma cell [4]): 33.3%
inhibition of growth at 0.5 µM (Medulloblastoma cell [5]): 51.4%
inhibition of growth at 0.125 µM (Medulloblastoma cell [9]): 38.3%
inhibition [10]: inactive
inhibition [11]: inactive

COc1cc(OC)c2c(=O)c(-c3ccc(OC)c(OCc4ccc(C(F)(F)F)cc4)c3)coc2c1
Activity (MEF [12]): Active
IC50 (Protein smoothened; read-out: IC50): 2.58 µM
inhibition of growth at 0.25 µM (Medulloblastoma cell [1]): 40.6%
Activity (MEF [13]): Active
IC50 (Zinc finger protein GLI1; read-out: IC50): 11.5 µM
inhibition of growth at 2 µM (Medulloblastoma cell [2]): 54%
inhibition of growth at 1 µM (Medulloblastoma cell [3]): 50.9%
inhibition of growth at 0.125 µM (Medulloblastoma cell [4]): 37.7%
inhibition of growth at 0.5 µM (Medulloblastoma cell [5]): 44.5%
inhibition [11]: Active

COc1cc(OC)c2c(=O)c(-c3ccc(OC)c(OCc4ccc(C(N)=O)cc4)c3)coc2c1
IC50 (Protein smoothened; read-out: IC50): > 30 µM
IC50 (Zinc finger protein GLI1): Nd(Toxic)

COc1cc(OC)c2c(=O)c(-c3ccc(OCc4ccccc4)c(OC)c3)coc2c1
IC50 (Protein smoothened; read-out: IC50): 6.92 µM
IC50 (Zinc finger protein GLI1; read-out: IC50): 39.2 µM

COc1cc(OC)c2c(=O)c(-c3cccc(OCC=C(C)C)c3)coc2c1
IC50 (Protein smoothened; read-out: IC50): > 30 µM
IC50 (Zinc finger protein GLI1; read-out: IC50): > 20 µM

COC(=O)c1ccc(COc2cc(-c3coc4cc(OC)cc(OC)c4c3=O)ccc2OC)cc1
IC50 (Protein smoothened; read-out: IC50): > 30 µM
IC50 (Zinc finger protein GLI1): Nd(Toxic)

COc1cc(OC)c2c(=O)c(-c3ccc(OC)c(OCc4ccc([N+](=O)[O-])cc4)c3)coc2c1
IC50 (Protein smoothened; read-out: IC50): > 30 µM
IC50 (Zinc finger protein GLI1): Nd(Toxic)

COc1cc(OC)c2c(=O)c(-c3ccc(OCc4ccc(C(F)(F)F)cc4)c(OC)c3)coc2c1
inhibition of growth at 0.5 µM (Medulloblastoma cell [6]): 60.1%
inhibition of growth at 0.25 µM (Medulloblastoma cell [7]): 53.1%
IC50 (Protein smoothened; read-out: IC50): 3.48 µM
inhibition of growth at 0.25 µM (Medulloblastoma cell [1]): 23.5%
IC50 (Zinc finger protein GLI1; read-out: IC50): 55.3 µM
inhibition of growth at 2 µM (Medulloblastoma cell [2]): 54.2%
inhibition [8]: inactive
inhibition of growth at 1 µM (Medulloblastoma cell [3]): 51.8%
inhibition of growth at 0.125 µM (Medulloblastoma cell [4]): 20.8%
inhibition of growth at 0.5 µM (Medulloblastoma cell [5]): 32.5%
inhibition of growth at 0.125 µM (Medulloblastoma cell [9]): 33.5%
inhibition [10]: inactive
inhibition [11]: inactive

CS(=O)(=O)c1ccc(C(=O)Nc2ccc(Cl)c(-c3ccccn3)c2)c(Cl)c1
inhibition [14]: inactive

COc1cc(OC)c2c(=O)c(-c3ccc(OC)c(OCC=C(C)C)c3)coc2c1
Activity (MEF [12]): Active
IC50 (Protein smoothened; read-out: IC50): 2.87 µM
inhibition of growth at 0.25 µM (Medulloblastoma cell [1]): 26.3%
Activity (MEF [13]): Active
IC50 (Zinc finger protein GLI1; read-out: IC50): 5.7 µM
inhibition of growth at 2 µM (Medulloblastoma cell [2]): 55.4%
inhibition of growth at 1 µM (Medulloblastoma cell [3]): 35.6%
inhibition of growth at 0.125 µM (Medulloblastoma cell [4]): 5.9%
inhibition of growth at 0.5 µM (Medulloblastoma cell [5]): 29.2%
inhibition [11]: Active
